Here are results for 1 molecule from ChEMBL document CHEMBL4706672 (J Med Chem, 2021).

One may read the IC50 as the midpoint of a concentration-inhibition curve.

Calls of active or inactive are those of the source. The rule behind the calls is not given here.

Test [1] relates to HEK293. Briefly: Antiproliferative activity against human HEK293 cells assessed as reduction in cell viability incubated for 24 hrs by MTT assay. In kind it is functional, cell-based. The note with it: HEK293, 24 h. The essentials: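 HEK-293 cells were treated with compound for 24 h, in parallel with the luciferase reporter assay. Viability was read by MTT absorbance at 570 nm, and IC50 was taken from three independent experiments.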

Test [2] addresses Protein cereblon/Signal transducer and activator of transcription 3 (Homo sapiens, UniProt P40763+Q96SW2). Briefly: Protac activity at CRBN/STAT3 in human BxPC-3 cells assessed as decrease in STAT3 expression level at 5 uM after 16 hrs by western blot analysis. Type of test: cell-based. The essentials:
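BxPC-3 cells seeded at 500 × 10^3 per well in 6-well plates, treated 16 h. Sonication lysis at 4 °C in Tris/NaCl/Triton/SDS buffer pH 7.4 with protease and phosphatase inhibitors, BCA protein assay, SDS-PAGE, PVDF transfer. Probed for STAT3, pSTAT3 and NQO1 with GAPDH loading control; fluorescent secondary detection.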

For test [3], the target named is Signal transducer and activator of transcription 3 (Homo sapiens) (UniProt P40763). Briefly: Inhibition of STAT3 phosphorylation in human MIA PaCa-2 cells at 0.5 to 1 uM after 16 hrs by western blot analysis. In kind it is cell-based. Conditions: dose 0.5-1 µM. The essentials: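 Cells were seeded in 6-well plates (BxPC-3 500 × 10^3, MIA PaCa-2 200 × 10^3 cells/well) and exposed to compound for 16 h. Lysis was at 4 °C by sonication in Tris/NaCl/Triton/SDS buffer, pH 7.4, with protease and phosphatase inhibitors. Lysates were run on SDS-PAGE, transferred to PVDF and probed for STAT3, pSTAT3 and NQO1 with GAPDH as loading control. Immunoblots were imaged on an Odyssey system.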
Chain of Signal transducer and activator of transcription 3 (Homo sapiens) (P40763 whole entry): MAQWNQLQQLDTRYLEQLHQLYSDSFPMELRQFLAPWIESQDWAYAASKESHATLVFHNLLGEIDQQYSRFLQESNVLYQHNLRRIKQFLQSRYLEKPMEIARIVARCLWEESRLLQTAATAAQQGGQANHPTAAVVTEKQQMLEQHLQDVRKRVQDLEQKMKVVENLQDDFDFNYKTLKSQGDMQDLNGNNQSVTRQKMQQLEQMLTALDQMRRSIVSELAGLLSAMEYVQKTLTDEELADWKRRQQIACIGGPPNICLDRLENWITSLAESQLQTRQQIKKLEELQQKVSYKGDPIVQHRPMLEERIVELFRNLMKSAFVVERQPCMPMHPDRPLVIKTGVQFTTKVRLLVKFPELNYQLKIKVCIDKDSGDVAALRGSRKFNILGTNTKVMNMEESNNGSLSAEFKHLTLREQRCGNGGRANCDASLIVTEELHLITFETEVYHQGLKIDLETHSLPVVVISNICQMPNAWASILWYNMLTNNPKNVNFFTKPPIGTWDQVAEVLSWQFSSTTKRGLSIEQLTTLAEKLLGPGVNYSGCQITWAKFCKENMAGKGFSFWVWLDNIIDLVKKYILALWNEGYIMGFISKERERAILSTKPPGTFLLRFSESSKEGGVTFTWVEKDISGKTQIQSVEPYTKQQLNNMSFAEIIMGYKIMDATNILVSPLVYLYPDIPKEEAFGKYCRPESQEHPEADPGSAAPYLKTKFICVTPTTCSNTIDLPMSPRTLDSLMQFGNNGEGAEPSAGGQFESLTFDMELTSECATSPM
On the technique in general: Immunoblotting shows a protein as a band on a membrane.

In test [4] the target is Protein cereblon/Transmembrane protease serine 4 (Homo sapiens) (UniProt Q9NRS4+Q96SW2). Nature of the test: Protac activity at CRBN/TMPRSS4 in human BxPC-3 cells assessed as TMPRSS4 degradation incubated for 16 hrs by proteomic analysis. In kind it is cell-based. The essentials: (§1)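 BxPC-3 cells exposed 16 h in triplicate (control, PROTAC) or duplicate (other arms); lysed in RIPA at 4 °C, 75 μg protein per sample. Reduced with DTT (1 h, 55 °C), alkylated with 2-chloroacetamide, acetone-precipitated, trypsin-digested overnight at 37 °C, TMT 10plex labelled, relative quantitation by LC-tandem MS.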

Test [5] has as its target Protein cereblon/Apoptosis-stimulating of p53 protein 2 (Homo sapiens) (UniProt Q96SW2+Q13625). Nature of the test: Protac activity at CRBN/TP53BP2 in human BxPC-3 cells assessed as TP53BP2 degradation incubated for 16 hrs by proteomic analysis. Type of test: cell-based. The method in brief: as §1
In test [6] the target is Protein cereblon/Dynein light chain Tctex-type 1 (Homo sapiens) (UniProt Q96SW2+P63172). Briefly: Protac activity at CRBN/DYNLT1 in human BxPC-3 cells assessed as DYNLT1 degradation incubated for 16 hrs by proteomic analysis. Type of test: cell-based. The essentials: (§2)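 TMT 10plex proteomics. […] Samples (75 μg) were reduced with DTT, alkylated with 2-chloroacetamide, acetone-precipitated, trypsin-digested overnight at 37 °C and TMT-labeled for LC-MS/MS relative quantitation.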

Test [7] deals with Protein cereblon/Melanoma-associated antigen D1 (Homo sapiens) (UniProt Q96SW2+Q9Y5V3). Nature of the test: Protac activity at CRBN/MAGED1 in human BxPC-3 cells assessed as MAGED1 degradation incubated for 16 hrs by proteomic analysis. Type of test: cell-based. The essentials:
as §2

In test [8] the target is Protein cereblon/SET domain-containing protein 4 (Homo sapiens) (UniProt Q96SW2+Q9NVD3). Nature of the test: Protac activity at CRBN/SETD4 in human BxPC-3 cells assessed as SETD4 degradation incubated for 16 hrs by proteomic analysis. Type of test: cell-based. The method in brief: as §2
Chain of Protein cereblon/SET domain-containing protein 4 (Homo sapiens) (Q96SW2 whole entry, looked up, the tested form may be a part): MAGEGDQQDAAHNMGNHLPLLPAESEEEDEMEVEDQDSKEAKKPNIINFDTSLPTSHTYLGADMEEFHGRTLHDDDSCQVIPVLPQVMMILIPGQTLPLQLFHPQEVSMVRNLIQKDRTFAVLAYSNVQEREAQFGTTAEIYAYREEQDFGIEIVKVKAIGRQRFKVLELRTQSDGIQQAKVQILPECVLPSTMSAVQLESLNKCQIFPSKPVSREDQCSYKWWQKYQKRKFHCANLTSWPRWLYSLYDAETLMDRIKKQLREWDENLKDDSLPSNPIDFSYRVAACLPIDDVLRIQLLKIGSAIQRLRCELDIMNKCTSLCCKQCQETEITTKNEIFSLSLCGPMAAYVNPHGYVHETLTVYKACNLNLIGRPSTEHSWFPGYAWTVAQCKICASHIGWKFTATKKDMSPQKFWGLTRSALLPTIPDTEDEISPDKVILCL
Chain of Protein cereblon/SET domain-containing protein 4 (Homo sapiens) (Q9NVD3 whole entry, looked up, the tested form may be a part): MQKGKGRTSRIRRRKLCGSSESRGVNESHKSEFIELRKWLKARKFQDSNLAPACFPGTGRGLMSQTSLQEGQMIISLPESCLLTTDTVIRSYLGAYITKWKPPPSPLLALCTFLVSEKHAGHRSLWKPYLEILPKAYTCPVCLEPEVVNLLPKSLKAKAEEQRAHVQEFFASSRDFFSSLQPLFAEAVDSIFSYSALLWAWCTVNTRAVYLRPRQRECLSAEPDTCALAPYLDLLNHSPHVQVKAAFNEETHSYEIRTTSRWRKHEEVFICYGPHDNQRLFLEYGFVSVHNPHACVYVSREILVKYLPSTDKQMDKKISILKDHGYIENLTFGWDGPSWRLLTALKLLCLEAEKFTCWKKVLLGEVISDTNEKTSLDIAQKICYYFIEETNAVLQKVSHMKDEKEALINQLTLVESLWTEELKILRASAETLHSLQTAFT
In test [9] the target is Protein cereblon/Cystatin-C (Homo sapiens) (UniProt P01034+Q96SW2). Briefly: Protac activity at CRBN/CST3 in human BxPC-3 cells assessed as CST3 degradation incubated for 16 hrs by proteomic analysis. Type of test: cell-based. The method in brief:
as §2

In test [10] the target is Protein cereblon/Epithelial discoidin domain-containing receptor 1 (Homo sapiens) (UniProt Q08345+Q96SW2). Briefly: Protac activity at CRBN/DDR1 in human BxPC-3 cells assessed as DDR1 degradation incubated for 16 hrs by proteomic analysis. Type of test: cell-based. The essentials:
as §2

Test [11] deals with Protein cereblon/Adhesion G-protein coupled receptor G1 (Homo sapiens) (UniProt Q96SW2+Q9Y653). Nature of the test: Protac activity at CRBN/ADGRG1 in human BxPC-3 cells assessed as ADGRG1 degradation incubated for 16 hrs by proteomic analysis. Type of test: cell-based. The essentials: as §2
Test [12] concerns the target Protein cereblon/Pleckstrin homology-like domain family B member 1 (Homo sapiens) (UniProt Q96SW2+Q86UU1). Briefly: Protac activity at CRBN/PHLDB1 in human BxPC-3 cells assessed as PHLDB1 degradation incubated for 16 hrs by proteomic analysis. In kind it is cell-based. The method in brief: as §2
Test [13] concerns the target Protein cereblon/E3 SUMO-protein ligase NSE2 (Homo sapiens) (UniProt Q96SW2+Q96MF7). Briefly: Protac activity at CRBN/NSMCE2 in human BxPC-3 cells assessed as NSMCE2 degradation incubated for 16 hrs by proteomic analysis. In kind it is cell-based. The method in brief:
as §2

In test [14] the target is Protein cereblon/Histone-lysine N-methyltransferase PRDM16 (Homo sapiens) (UniProt Q96SW2+Q9HAZ2). Briefly: Protac activity at CRBN/PRDM16 in human BxPC-3 cells assessed as PRDM16 degradation incubated for 16 hrs by proteomic analysis. Type of test: cell-based. The method in brief:
as §2

Test [15] addresses Protein cereblon/Anamorsin (Homo sapiens) (UniProt Q96SW2+Q6FI81). Nature of the test: Protac activity at CRBN/CIAPIN1 in human BxPC-3 cells assessed as CIAPIN1 degradation incubated for 16 hrs by proteomic analysis. Type of test: cell-based. The essentials:
as §2

Test [16] can be described thus: Upregulation of DNAJB9 protein levels in human BxPC-3 cells incubated for 16 hrs by proteomic analysis. Type of test: functional. The essentials:
as §1

Test [17] in a line: Upregulation of RND3 protein levels in human BxPC-3 cells incubated for 16 hrs by proteomic analysis. Type of test: functional. The method in brief:
as §1

A short description of test [18]: Upregulation of AFF1 protein levels in human BxPC-3 cells incubated for 16 hrs by proteomic analysis. Type of test: functional. The method in brief: as §1
A short description of test [19]: Upregulation of BACH1 protein levels in human BxPC-3 cells incubated for 16 hrs by proteomic analysis. Type of test: functional. The method in brief: as §1
The test system of test [20] is BXPC-3. Nature of the test: Antiproliferative activity against ZFP91 knockdown human BxPC-3 cells assessed as reduction in cell viability incubated for 48 hrs by MTT assay. Type of test: functional, cell-based. Conditions: BXPC-3, 48 h. The essentials: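 BxPC-3 cells were transfected with ZFP91 siRNA or scrambled control siRNA using Lipofectamine RNAiMAX in Opti-MEM, 5 pmol siRNA per complex. Compound was added together with the siRNA complex.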
Background: Tetrazolium assays rely on reduction of a dye to a coloured formazan, in cell work by metabolically active cells.

For test [21], the target named is Protein cereblon/E3 ubiquitin-protein ligase ZFP91 (Homo sapiens, UniProt Q96SW2+Q96JP5). Briefly: Protac activity at CRBN/ZFP91 in human BxPC-3 cells assessed as alteration of ZF91 protein levels at 0.5 uM incubated for 16 hrs in presence of NQO1 inhibitor dicoumarol. Type of test: cell-based. The method in brief:
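BxPC-3 cells treated 16 h with or without dicoumarol; carfilzomib added 1 h before treatments. ZFP91 immunoblotted against GAPDH.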

Chain of Protein cereblon/Histone-lysine N-methyltransferase PRDM16 (Homo sapiens) (Q96SW2 whole entry, looked up): as the sequence (Q96SW2 whole entry, looked up, the tested form may be a part) above
Chain of Protein cereblon/Histone-lysine N-methyltransferase PRDM16 (Homo sapiens) (Q9HAZ2 whole entry, looked up): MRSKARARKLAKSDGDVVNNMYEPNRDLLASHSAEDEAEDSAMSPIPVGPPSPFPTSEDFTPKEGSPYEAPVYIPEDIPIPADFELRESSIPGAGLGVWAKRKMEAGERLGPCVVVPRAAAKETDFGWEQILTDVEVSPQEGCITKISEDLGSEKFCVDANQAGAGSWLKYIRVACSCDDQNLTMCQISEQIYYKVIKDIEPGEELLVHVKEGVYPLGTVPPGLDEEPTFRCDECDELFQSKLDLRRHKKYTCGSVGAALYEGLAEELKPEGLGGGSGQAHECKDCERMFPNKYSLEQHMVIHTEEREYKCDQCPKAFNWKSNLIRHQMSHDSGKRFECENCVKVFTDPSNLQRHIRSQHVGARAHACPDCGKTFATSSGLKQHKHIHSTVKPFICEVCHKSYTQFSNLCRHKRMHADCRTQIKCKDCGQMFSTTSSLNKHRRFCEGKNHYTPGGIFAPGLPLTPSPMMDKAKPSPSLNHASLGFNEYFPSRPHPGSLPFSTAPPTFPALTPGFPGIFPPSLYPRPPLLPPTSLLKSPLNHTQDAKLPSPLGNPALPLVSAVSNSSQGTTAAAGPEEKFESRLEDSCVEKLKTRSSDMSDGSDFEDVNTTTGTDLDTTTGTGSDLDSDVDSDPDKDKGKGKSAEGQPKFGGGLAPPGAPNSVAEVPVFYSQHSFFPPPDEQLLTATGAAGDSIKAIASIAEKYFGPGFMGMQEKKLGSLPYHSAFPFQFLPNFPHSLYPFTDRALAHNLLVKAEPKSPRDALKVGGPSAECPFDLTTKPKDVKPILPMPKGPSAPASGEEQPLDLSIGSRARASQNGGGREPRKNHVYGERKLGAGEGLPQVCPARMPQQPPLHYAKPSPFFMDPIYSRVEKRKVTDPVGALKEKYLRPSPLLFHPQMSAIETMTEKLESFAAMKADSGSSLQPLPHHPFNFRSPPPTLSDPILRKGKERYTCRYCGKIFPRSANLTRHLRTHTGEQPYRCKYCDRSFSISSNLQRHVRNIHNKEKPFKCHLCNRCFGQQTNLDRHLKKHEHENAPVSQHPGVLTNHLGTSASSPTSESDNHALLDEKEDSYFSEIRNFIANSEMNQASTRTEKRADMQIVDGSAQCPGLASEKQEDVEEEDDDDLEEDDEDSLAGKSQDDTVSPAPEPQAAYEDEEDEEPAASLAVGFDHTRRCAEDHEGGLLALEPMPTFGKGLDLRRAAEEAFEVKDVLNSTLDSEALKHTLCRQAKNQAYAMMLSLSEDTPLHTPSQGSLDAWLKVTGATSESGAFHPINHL
Chain of Protein cereblon/Melanoma-associated antigen D1 (Homo sapiens) (Q96SW2 whole entry, looked up): as the sequence (Q96SW2 whole entry, looked up, the tested form may be a part) above
Chain of Protein cereblon/Melanoma-associated antigen D1 (Homo sapiens) (Q9Y5V3 whole entry, looked up): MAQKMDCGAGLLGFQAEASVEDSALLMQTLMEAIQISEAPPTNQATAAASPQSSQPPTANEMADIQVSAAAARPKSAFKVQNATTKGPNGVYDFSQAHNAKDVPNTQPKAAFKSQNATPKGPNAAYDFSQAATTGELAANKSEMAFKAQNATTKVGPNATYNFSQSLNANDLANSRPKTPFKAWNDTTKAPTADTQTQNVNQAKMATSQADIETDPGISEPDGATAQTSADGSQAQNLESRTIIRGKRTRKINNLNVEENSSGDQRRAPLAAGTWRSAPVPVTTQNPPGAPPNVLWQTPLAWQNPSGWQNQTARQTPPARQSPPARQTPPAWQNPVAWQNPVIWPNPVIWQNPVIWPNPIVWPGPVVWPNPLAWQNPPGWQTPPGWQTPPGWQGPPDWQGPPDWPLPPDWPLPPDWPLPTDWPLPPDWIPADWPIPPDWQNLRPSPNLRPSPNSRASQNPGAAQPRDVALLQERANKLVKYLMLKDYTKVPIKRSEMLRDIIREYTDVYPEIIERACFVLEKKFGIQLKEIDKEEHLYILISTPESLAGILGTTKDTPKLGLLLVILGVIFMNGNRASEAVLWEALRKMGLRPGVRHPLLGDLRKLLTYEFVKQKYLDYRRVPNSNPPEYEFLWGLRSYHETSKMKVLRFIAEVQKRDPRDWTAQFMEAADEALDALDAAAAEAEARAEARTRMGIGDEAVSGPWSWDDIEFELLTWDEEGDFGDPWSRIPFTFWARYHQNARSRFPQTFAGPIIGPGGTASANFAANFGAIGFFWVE

Consider `O=C1CCC(N2C(=O)c3cccc(NCCCCCC4CCN(CCNC(=O)c5cc6c(o5)C(=O)c5ccccc5C6=O)CC4)c3C2=O)C(=O)N1` (stereo unspecified), for which the IC50 in [1] came out at 8.7 µM; in test [20], 2.1 µM. Besides, the result in test [2] was Active. Besides, the inhibition result in test [3] was “inactive”. Further, the log2FC is -1.27 in [4]; -1.02 in test [5]; -0.97 in [6]; -0.9 in [7]; -0.86 in test [8]; -0.81 in test [9]. The log2FC is -0.73 in test [10]; -0.69 in test [11]; -0.64 in test [12]; -0.63 in test [13]; -0.6 in test [14]; -0.59 in test [15]. Moreover, the log2FC in [16] is 1.35; in test [17] it was 0.98; in test [18] it was 0.67; in [19], 0.6. The outcome in test [21] was inactive.
